According to ChEMBL document CHEMBL1121642, “Synthesis and antiherpetic activity of some 4-[(aryloxy)alkyl]pyrazoles” (1981):
In brackets after ≈: the same amount, converted by molar mass. Activity calls are given as the source filed them. The rule behind the calls is not given here.

Tests used:
Human alphaherpesvirus 2 [1] = experiment: Tested in vitro for minimum inhibitory activity against Herpes simplex virus type -2 (HSV-2); type: functional
Human alphaherpesvirus 2 [2] = experiment: Tested in vitro for minimum inhibitory activity against Herpes simplex virus type -2 (HSV-2); Inactive; type: functional, organism-based
Mus musculus [3] = species: Mus musculus; experiment: Effect on the survival rate of mice infected intravaginally with Herpes simplex virus type -2 (HSV-2) at 2.5% dosage twice in a day; type: functional
In short: (§1)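 Mice infected intravaginally with a tampon (dental pellet) saturated with HSV suspension. Aqueous drug solution given intravaginally b.i.d. on cotton tampons, starting 4 h postinfection. Each tampon stayed in 24 h, was re-moistened with 0.02 mL drug 6 h after insertion, and was replaced daily. Deaths were recorded daily to 14 days. Read-out: % survival and average survival time, with survivors scored >14 days.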

Mus musculus [4] = species: Mus musculus; experiment: Effect on the survival rate of mice infected intravaginally with Herpes simplex virus type -2 (HSV-2) at 1.25% dosage twice in a day; type: functional; in short: as §1
Mus musculus [5] = species: Mus musculus; experiment: Effect on the survival rate of mice infected intravaginally with Herpes simplex virus type -2 (HSV-2) at 5% dosage twice in a day; type: functional; in short: as §1
Mus musculus [6] = species: Mus musculus; experiment: Effect on the survival rate of mice infected intravaginally with Herpes simplex virus type -2 (HSV-2) at 10% dosage twice in a day; type: functional; in short: as §1

SMILES | MIC (Human alphaherpesvirus 2 [1]) [µg/mL] | also measured
CCc1nn(CCN(C)C)c(CC)c1CCCCCCOc1ccc(OC)cc1Cl | 6 (≈ 13.8 µM) | 
COc1ccc(OCCCCCCc2c(C)n[nH]c2C)c(Cl)c1 | 3 (≈ 8.91 µM) | 
CCOC(=O)Cn1nc(CC)c(CCCCCCOc2ccc(OC)cc2Cl)c1CC | 6 (≈ 13.3 µM) | 
CCc1n[nH]c(CC)c1CCCCCCOc1ccc(Br)cc1 |  | MIC (Human alphaherpesvirus 2 [2]): inactive
CCc1n[nH]c(CC)c1CCCCCCOc1ccc([S+](C)[O-])cc1Cl (configuration not stated) | 3 (≈ 7.56 µM) | 
COc1ccc(OCCCCCCc2c(C)nn(C)c2C)c(Cl)c1 | 0.7 (≈ 1.99 µM) | 
CCc1nn(C)c(CC)c1CCCCCOc1ccc(OC)cc1Cl | 3 (≈ 8.22 µM) | 
CCc1n[nH]c(CC)c1CCCCCOc1ccc(OC)cc1Cl | 6 (≈ 17.1 µM) | 
CCc1n[nH]c(CC)c1CCCCCCOc1ccc(OC)cc1Cl | 6 (≈ 16.4 µM) | Average survival (Mus musculus [3]): >11 days; Survival (Mus musculus [3]): 40%; Average survival (Mus musculus [4]): >10 days; Survival (Mus musculus [4]): 30%; Average survival (Mus musculus [5]): >11 days; Survival (Mus musculus [5]): 60%
COc1ccc(OCCCCCCc2c(-c3ccccc3)n[nH]c2-c2ccccc2)c(Cl)c1 | 3 (≈ 6.51 µM) | 
CCc1n[nH]c(CC)c1CCCCCCCOc1ccc(OC)cc1Cl | 6 (≈ 15.8 µM) | 
CCCCn1nc(C)c(CCCCCCOc2ccc(OC)cc2Cl)c1C | 6 (≈ 15.3 µM) | 
CCc1n[nH]c(CC)c1CCCCCCOc1ccc(Cl)cc1 | 6 (≈ 17.9 µM) | 
CCCn1nc(C)c(CCCCCCOc2ccc(OC)cc2Cl)c1C | 1.5 (≈ 3.96 µM) | 
CCn1nc(C)c(CCCCCCOc2ccc(OC)cc2Cl)c1C | 0.7 (≈ 1.92 µM) | Average survival (Mus musculus [6]): >9 days; Survival (Mus musculus [6]): 30%; Average survival (Mus musculus [5]): >10 days; Survival (Mus musculus [5]): 30%
CCc1nn(CC(F)(F)F)c(CC)c1CCCCCCOc1ccc(OC)cc1Cl |  | MIC (Human alphaherpesvirus 2 [2]): inactive
CCc1n[nH]c(CC)c1CCCCCCOc1ccc([N+](=O)[O-])cc1Cl |  | MIC (Human alphaherpesvirus 2 [2]): inactive
